Experiment [1] concerns Mycobacterium avium subsp. paratuberculosis. Put plainly: Antituberculosis activity against Mycobacterium paratuberculosis UCF-5 isolated from Crohn's disease patient assessed as minimum drug level required for killing after 56 days by MGIT 960 susceptibility test. Format: functional. Put shortly: (§1)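 10^5 to 10^6 CFU from single-cell suspensions inoculated in duplicate into MGIT ParaTB medium with supplement and egg yolk. Drugs were at final 0.5–64.0 μg/ml, with 128.0 μg/ml added for some strains. Tubes were incubated at 37°C in MGIT 960. Inhibition is the lowest concentration giving a time to detection longer than a drug-free 1:100 inoculum control. Killing is no positive signal through 56 days.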

The test system is the same in experiment [2]. Put plainly: Antituberculosis activity against Mycobacterium paratuberculosis ATCC 19698 isolated from bovine assessed as lowest drug level producing inhibition at 10^6 CFU of inoculum by MGIT 960 susceptibility test. In kind it is functional. Put shortly:
(§2)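 M. paratuberculosis ATCC 19698 at 10^6 CFU per MGIT ParaTB tube in duplicate, drugs at final 1.0–64.0 μg/ml, 37°C in MGIT 960. Inhibition is the lowest concentration whose time to detection exceeds the 1:100 diluted-inoculum solvent control. No detectable growth means the tube never signals positive through 56 days.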

Experiment [3] shares this test system. Put plainly: Antituberculosis activity against Mycobacterium paratuberculosis UCF-7 isolated from Crohn's disease patient assessed as colony counts at 4 ug after 12 days by MGIT 960 susceptibility test. Format: functional.
Experiment [4] has the same test system. The experiment in a line: Antituberculosis activity against Mycobacterium paratuberculosis B236 isolated from bovine assessed as minimum drug level required for inhibition by MGIT 960 susceptibility test. In kind it is functional. In short, it runs like this: as §1
Experiment [5] shares this test system. The experiment in a line: Antituberculosis activity against Mycobacterium paratuberculosis UCF-4 isolated from Crohn's disease patient assessed as minimum drug level required for inhibition by MGIT 960 susceptibility test. In kind it is functional. In short, it runs like this: as §1
Experiment [6] has the same test system. Put plainly: Antituberculosis activity against Mycobacterium paratuberculosis B213 isolated from bovine assessed as minimum drug level required for killing after 56 days by MGIT 960 susceptibility test. In kind it is functional. In short, it runs like this: as §1
The test system is the same in experiment [7]. Put plainly: Antituberculosis activity against Mycobacterium paratuberculosis UCF-7 isolated from Crohn's disease patient assessed as minimum drug level required for killing after 56 days by MGIT 960 susceptibility test. In kind it is functional. In short, it runs like this:
as §1

For experiment [8] the test system is unchanged. The experiment in a line: Antituberculosis activity against Mycobacterium paratuberculosis UCF-5 isolated from Crohn's disease patient assessed as minimum drug level required for inhibition by MGIT 960 susceptibility test. Format: functional. In short, it runs like this: as §1
Experiment [9] deals with Mycobacterium avium. Put plainly: Antituberculosis activity against Mycobacterium avium ATCC 35712 isolated from chicken assessed as minimum drug level required for inhibition by MGIT 960 susceptibility test. In kind it is functional. In short, it runs like this: as §1
For experiment [10], the system named is Mycobacterium avium subsp. paratuberculosis. The experiment in a line: Antituberculosis activity against Mycobacterium paratuberculosis JTC303 isolated from bovine assessed as minimum drug level required for killing after 56 days by MGIT 960 susceptibility test. Format: functional. Put shortly:
as §1

For experiment [11] the test system is unchanged. The experiment in a line: Antituberculosis activity against Mycobacterium paratuberculosis UCF-7 isolated from Crohn's disease patient assessed as minimum drug level required for inhibition by MGIT 960 susceptibility test. Format: functional. Put shortly: as §1
For experiment [12] the test system is unchanged. Put plainly: Antituberculosis activity against Mycobacterium paratuberculosis ATCC 19698 isolated from bovine assessed as viability after 5 to 8 days by standard plate count method.
For experiment [13] the test system is unchanged. Put plainly: Antituberculosis activity against Mycobacterium paratuberculosis UCF-4 isolated from Crohn's disease patient assessed as minimum drug level required for killing after 56 days by MGIT 960 susceptibility test. In kind it is functional. Put shortly: as §1
Experiment [14] shares this test system. The experiment in a line: Antituberculosis activity against Mycobacterium paratuberculosis B238 isolated from bovine assessed as minimum drug level required for inhibition by MGIT 960 susceptibility test. In kind it is functional. In short, it runs like this:
as §1

Experiment [15] deals with Mycobacterium avium. The experiment in a line: Antituberculosis activity against Mycobacterium avium ATCC 35712 isolated from chicken assessed as minimum drug level required for killing after 56 days by MGIT 960 susceptibility test. Format: functional. Put shortly:
as §1

Experiment [16] relates to Mycobacterium avium subsp. paratuberculosis. Put plainly: Antituberculosis activity against Mycobacterium paratuberculosis JTC303 isolated from bovine assessed as minimum drug level required for inhibition by MGIT 960 susceptibility test. Format: functional. Put shortly: as §1
The test system is the same in experiment [17]. Put plainly: Antituberculosis activity against Mycobacterium paratuberculosis UCF-7 isolated from Crohn's disease patient assessed as colony counts at 2 ug after 12 days by MGIT 960 susceptibility test. Format: functional.
Experiment [18] shares this test system. The experiment in a line: Antituberculosis activity against Mycobacterium paratuberculosis ATCC 19698 isolated from bovine assessed as lowest drug level producing inhibition at 10^6 CFU of inoculum by agar counting method. Format: functional. Put shortly:
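ATCC 19698 at 10^6 CFU was exposed to drug (1.0–64.0 μg/ml) in MGIT ParaTB medium at 37°C. Aliquots taken at 3 and 5 days were centrifuged, resuspended in PBS and declumped with glass beads. Serial dilutions were plated in quadruplicate on 7H10/OADC/mycobactin J and counted after 8 weeks. Inhibition is the lowest concentration giving a 2 log10 (99%) CFU reduction.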

For experiment [19] the test system is unchanged. The experiment in a line: Antituberculosis activity against Mycobacterium paratuberculosis B238 isolated from bovine assessed as minimum drug level required for killing after 56 days by MGIT 960 susceptibility test. Format: functional. Put shortly:
as §1

Experiment [20] shares this test system. The experiment in a line: Antituberculosis activity against Mycobacterium paratuberculosis B236 isolated from bovine assessed as minimum drug level required for killing after 56 days by MGIT 960 susceptibility test. Format: functional. In short, it runs like this:
as §1

Experiment [21] has the same test system. The experiment in a line: Antituberculosis activity against Mycobacterium paratuberculosis ATCC 19698 isolated from bovine assessed as minimum drug level resulting in no detectable growth at 10^6 CFU of inoculum after 56 days by MGIT 960 susceptibility test. Format: functional. Put shortly:
as §2

Experiment [22] shares this test system. Put plainly: Antituberculosis activity against Mycobacterium paratuberculosis B213 isolated from bovine assessed as minimum drug level required for inhibition by MGIT 960 susceptibility test. Format: functional. In short, it runs like this:
as §1

In the case of `O=C(O)c1cn(C2CC2)c2cc(N3CCNCC3)c(F)cc2c1=O` [CIPROFLOXACIN], the Activity in [1] came out at 4 µg/mL; in experiment [2] it was 1 µg/mL; in experiment [4] it was 4 µg/mL; in [5], 1 µg/mL; in [6], 16 µg/mL; in experiment [7] it was 4 µg/mL. Further, the Activity came to 2 µg/mL in [8]; 16 µg/mL with Mycobacterium avium [9]; 8 µg/mL in experiment [10]; 1 µg/mL in experiment [11]; 4 µg/mL in experiment [13]; 4 µg/mL in experiment [14]. The Activity was found to be 64 µg/mL with Mycobacterium avium [15]; 2 µg/mL in experiment [16]; 1 µg/mL in experiment [18]; 16 µg/mL in experiment [19]; 16 µg/mL in experiment [20]; 32 µg/mL in experiment [21]. Moreover, the Activity in [22] turned out to be 4 µg/mL. The figures for the log10CFU/ml in experiment [3], in experiment [12] and in [17] were 0.76, 1 and 1.98, respectively.
